Variants at the floor of the assay were thinned out.
B1: tRNA (parent)
chain: GUUCCGUUGGCGUAAUGGUAACGCGUCUCCCUCCUAAGGAGAAGACUGCGGGUUCGAGUCCCGUACGGAACG

Variants of: B1
Assay: yeast fitness relative to wild type (ratio to wild type); higher = fitter; tRNA-Arg(CCU), competitive growth, 37 C, YPD
Procedure, shortened: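 For this measurement, the tRNA-Arg(CCU) gene was varied by chemical synthesis at a 3% per-site mutation rate across 69 sites, and each variant was placed at the native genomic locus in Saccharomyces cerevisiae. The pooled strains went through a 24-hour competition in YPD at 37°C in six parallel replicates, with amplicons from start and end populations read by 100-nucleotide paired-end sequencing. Darwinian fitness relative to wild type followed from the change in each genotype's frequency. Genotypes needed ≥ 100 starting reads, and estimates < 0.5 were set to 0.5.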

Row | Variant | yeast fitness
1 | C31A | 0.848
2 | C31G | 0.939
3 | C31A A40C C62U | 0.532
4 | C31A C34A | 0.603
5 | C30U C31G A36C U54A | 0.674
6 | C30U C34G C46U | ≤ 0.5
7 | C30U U54A C66U A70C | ≤ 0.5
8 | C31A C34G A45U | 0.591
9 | C30U C46A C62U | 0.852
10 | C30U C31U A36C | ≤ 0.5
11 | C31A A57U A69U | ≤ 0.5
12 | C30G G58C C66G | 0.829
13 | C30U A36C G67U | 0.639
14 | C30U C33A G63C U64C | ≤ 0.5
15 | C30U A42C G67C A69U | ≤ 0.5
16 | C30U U35C A45U A57C | 0.534
17 | C30U A57C | 0.586
18 | C30U G63C | 0.757
19 | C30U G63A | 0.729
20 | C30G G67C | 0.637
21 | C30U G68A A70U | 0.577
22 | C30U A36C G52A C55G | ≤ 0.5
23 | C31A A40C U47A U64A | ≤ 0.5
24 | C31A C34A A37C | 0.6

Row | Variant | yeast fitness
25 | C31A A69U | 0.856
26 | C31A A69C | 0.949
27 | C31A G44A | 0.792
28 | C31A C33G A42C G48A U54A C66A | ≤ 0.5
29 | C31A C46G | 0.852
30 | C31A C46A | 0.853
31 | C30G G52C C62U | ≤ 0.5
32 | C30U C33G A69C | 0.546
33 | C30U A43G | 0.647
34 | C30U U59C | 0.824
35 | C30U U59A | 0.828
36 | C30U A42C C62G C66G | ≤ 0.5
37 | C30U C31A A40U C49A | 0.682
38 | C30U C31U C34A A70C | ≤ 0.5
39 | C30U A40C G63C U64C | ≤ 0.5
40 | C30U G41C A69U | ≤ 0.5
41 | C30G U32A A42U | ≤ 0.5
42 | C31G A36C | 0.555
43 | C31G A36G | 0.783
44 | C30U U35A A42G C61U G63A | 0.519
45 | C31A A45C C62U G63A U64A | 0.521
46 | C30U G44A A65U | ≤ 0.5
47 | C30G U35C A42G C49U G56A G58A A70C | 0.591
48 | C30U U35C A42C G48C | ≤ 0.5

Row | Variant | yeast fitness
49 | C30U A43C U54A | 0.611
50 | C30U A69U A70C | 0.737
51 | C31A A65G | 0.732
52 | C31A A65C | 0.89
53 | C31A A65C G67U | ≤ 0.5
54 | C31A A43G G68A | 0.657
55 | C31A A45G G52A C55A | ≤ 0.5
56 | C30U G39A | 0.897
57 | C30G U32G C55G | ≤ 0.5
58 | C30U A40C A57C | ≤ 0.5
59 | C30U U47A U59A C60U C62G C66U | ≤ 0.5
60 | C30G U35C C66U | ≤ 0.5
61 | C30U A36C | 0.566
62 | C30U A36U | 0.57
63 | C30U A36G | 0.927
64 | C30U U47A G67C | 0.567
65 | C30U C33A A36U A43U U54C G56A | 0.54
66 | C30U C62U G68C | 0.598
67 | C30G U47C C66U | 0.634
68 | C30U G50C A70G | ≤ 0.5
69 | C30U U47A G67C G68A | ≤ 0.5
70 | C30G U53G G63A | ≤ 0.5
71 | C30G U35C | ≤ 0.5
72 | C30U A45G G58A | 0.663

Row | Variant | yeast fitness
73 | C31A A40U U53G G56C C62G | ≤ 0.5
74 | C30U U54C A57C A70C | ≤ 0.5
75 | C31A C33U G41C G67C | ≤ 0.5
76 | C31A C55A G67A | ≤ 0.5
77 | C30U C46A G63A | 0.825
78 | C30U A36G G44A C61G | ≤ 0.5
79 | C31A G38A C46U | ≤ 0.5
80 | C30U U32G A37G | ≤ 0.5
81 | C30U C31U G41C | 0.526
82 | C30G G58A | 0.678
83 | C30U C33A G56C A70C | ≤ 0.5
84 | C30U C61G A70C | ≤ 0.5
85 | C31A A43G | 0.897
86 | C31A A43U | 0.94
87 | C30U G50C C66U | 0.526
88 | C30U U54C A57C | ≤ 0.5
89 | C30G G52C G67A | ≤ 0.5
90 | C31A G63C G68U | ≤ 0.5
91 | C31A G52C | ≤ 0.5
92 | C30U A36U A37G G48A A70G | ≤ 0.5
93 | C31A A36C G44A A57U C66A | ≤ 0.5
94 | C30U A43U C62U | 0.845
95 | C30U G38C C55A G67A | ≤ 0.5
96 | C30U A43U C61G A69C | ≤ 0.5

Row | Variant | yeast fitness
97 | C30G U47A C49G C61U G63C | 0.541
98 | C30G U32A G48A G67C | 0.568
99 | C31A G67A | 0.754
100 | C30U C31G A43C G51A | 0.565
101 | C30U G38A A69U | 0.781
102 | C30U G51A | 0.7
103 | C30U G51C | 0.535
104 | C30U C33U A57G C60A | ≤ 0.5
105 | C31A G44A A57C G68C | 0.753
106 | C30U A45G | 0.781
107 | C30U A45C | 0.72
108 | C30U G39C U53A | ≤ 0.5
109 | C30U U54A G68U | ≤ 0.5
110 | C30U C46A U54A A57G | 0.52
111 | C31A A40C C46U C55U G63A | ≤ 0.5
112 | C30U U32G U64A G68C | ≤ 0.5
113 | C30G U32C G50C U59C | ≤ 0.5
114 | C30U C55G A69C | ≤ 0.5
115 | C30U G38A | 1
116 | C30U G38U | 0.824
117 | C30U G38C | 0.66
118 | C30U C46A C61A G68A | ≤ 0.5
119 | C30U C46A G68C | 0.704
120 | C30U U32A A36U A37U C62U G63A | ≤ 0.5

Row | Variant | yeast fitness
121 | C30U C31G U53C | ≤ 0.5
122 | C31A G44A A57C C62A G68C | 0.559
123 | C31A A42C | 0.963
124 | C30U G41C A70U | 0.567
125 | C31A A36G A57U | 0.539
126 | C31A C33G A36U U54C | ≤ 0.5
127 | C31A G39A A43C U53A C66A | ≤ 0.5
128 | C31A C62U | 0.944
129 | C31A C62G | 0.651
130 | C31A U53C | 0.571
131 | C30G U32C G50C | ≤ 0.5
132 | C31A C62A A70C | 0.548
133 | C31A G51C C60U G67A | ≤ 0.5
134 | C30G U35A G51C | 0.628
135 | C31A U32C | 0.766
136 | C31G A36G A69C | 0.622
137 | C31A C46U A70C | 0.62
138 | C30U G52A U54C | ≤ 0.5
139 | C30U G51C G67A | ≤ 0.5
140 | C31A A43G G50A A57U | 0.768
141 | C30U C33G C46G | ≤ 0.5
142 | C30G G52C | 0.512
143 | C30G G52A | 0.605
144 | C30U C31G U35A | 0.62

Row | Variant | yeast fitness
145 | C31A G44C A65G | 0.553
146 | C30U A37C C66U | ≤ 0.5
147 | C30U U32C U54A | ≤ 0.5
148 | C31A A37C G67A | ≤ 0.5
149 | C30U A42G C55U | 0.545
150 | C30U C55U | 0.687
151 | C30U C55G | 0.553
152 | C30U C62U | 0.868
153 | C30U U54C | 0.805
154 | C30U A65U | 0.876
155 | C30U A65G | 0.932
156 | C30G U47G | ≤ 0.5
157 | C30U A42C G48C | ≤ 0.5
158 | C31A G56C A57G C62U | ≤ 0.5
159 | C30U C61A | 0.648
160 | C31A G56A | 0.805
161 | C31A U47C | 0.767
162 | C30U C31A G41A | ≤ 0.5
163 | C30U G41C | 0.651
164 | C30U G41A | 0.842
165 | C31A C55A | 0.666
166 | C31A C55U | 0.863
167 | C30U C46U C60A | ≤ 0.5

Source: the RNAGym collection of RNA variant scans (doi:10.1126/science.aae0568)
